In ChEMBL document CHEMBL1125894, “Dual-action cephalosporins: cephalosporin 3'-quaternary ammonium quinolones” (1991):
Values after ≈ are worked out from the molar mass of the structure shown.

Assays:
Citrobacter freundii [1] = test: In vitro antibacterial activity against Citrobacter freundii BS 16; assay type: functional
Procedure, shortened: (§1)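 Serial 2-fold dilutions in the NCCLS broth microdilution method for aerobic nonfastidious organisms, with an 18-h incubation. The value is reported as the minimum inhibitory concentration (MIC).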

Escherichia coli [2] = test: In vivo activity in murine against Escherichia coli 257 infection after sc administration.; assay type: functional; details: Escherichia coli, sc; read-out: ED50
Procedure, shortened: (§2)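 Mouse protection test in CD1 Swiss albino mice (18–20 g). Mice were infected intraperitoneally with 0.5 mL of a diluted bacterial suspension, then treated within 5 min with one 1.0 mL subcutaneous dose at the dorsal base of the neck. Doses ranged from 0.05 to 250 mg/kg, with six mice per group. ED50 was calculated by the Reed–Muench method.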

Escherichia coli [3] = test: In vitro antibacterial activity against Escherichia coli 257; assay type: functional; procedure, shortened: as §1
Enterobacter cloacae = test: In vivo activity in murine against Enterobacter cloacae 5699 infection after sc administration.; assay type: functional; procedure, shortened: as §2
Escherichia coli [4] = test: Antibacterial activity against Escherichia coli DC-O; assay type: functional; procedure, shortened: as §1
Klebsiella pneumoniae [5] = test: In vitro antibacterial activity against Klebsiella pneumoniae A; assay type: functional; procedure, shortened: as §1
Klebsiella pneumoniae [6] = test: In vivo activity in murine against Klebsiella pneumoniae A infection after sc administration.; assay type: functional; procedure, shortened: as §2
Escherichia coli [7] = test: Concentration required for 90% inhibition against 60 kDa penicillin-binding protein 3 binding using [14C]-Pen G as the radioligand.
Procedure, shortened: (§3)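 Solubilized membranes from sonicated E. coli DC-0 were used. PBP binding was measured as inhibition of [14C]penicillin G binding to each PBP.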

[8] = target: T1, Peptidoglycan D,D-transpeptidase MrdA (Escherichia coli K-12) (UniProt P0AD65); test: Concentration required for 90% inhibition against 66 kDa penicillin-binding protein 2 binding using [14C]-Pen G as the radioligand.; procedure, shortened: as §3
T1 sequence (whole entry): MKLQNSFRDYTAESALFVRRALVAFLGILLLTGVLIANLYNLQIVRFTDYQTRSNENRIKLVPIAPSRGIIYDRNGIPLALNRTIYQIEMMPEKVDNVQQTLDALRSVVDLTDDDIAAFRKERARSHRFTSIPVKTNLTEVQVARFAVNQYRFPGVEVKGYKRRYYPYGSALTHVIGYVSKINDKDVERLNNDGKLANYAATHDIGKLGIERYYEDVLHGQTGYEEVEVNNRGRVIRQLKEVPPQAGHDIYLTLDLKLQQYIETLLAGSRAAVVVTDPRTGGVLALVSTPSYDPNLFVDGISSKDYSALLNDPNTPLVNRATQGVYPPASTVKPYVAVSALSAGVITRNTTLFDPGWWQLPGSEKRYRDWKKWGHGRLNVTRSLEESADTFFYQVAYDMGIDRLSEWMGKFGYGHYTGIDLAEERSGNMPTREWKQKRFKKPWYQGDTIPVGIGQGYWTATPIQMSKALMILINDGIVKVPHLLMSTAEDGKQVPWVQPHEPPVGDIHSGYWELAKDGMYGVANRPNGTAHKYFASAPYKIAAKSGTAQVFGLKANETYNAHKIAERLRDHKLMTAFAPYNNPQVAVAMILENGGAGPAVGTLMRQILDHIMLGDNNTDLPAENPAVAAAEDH

[9] = target: T2, Penicillin-binding protein 1A (Escherichia coli K-12) (UniProt P02918); test: Concentration required for 90% inhibition against 90 kDa penicillin-binding protein 1a binding using [14C]-Pen G as the radioligand.; procedure, shortened: as §3
T2 sequence (whole entry): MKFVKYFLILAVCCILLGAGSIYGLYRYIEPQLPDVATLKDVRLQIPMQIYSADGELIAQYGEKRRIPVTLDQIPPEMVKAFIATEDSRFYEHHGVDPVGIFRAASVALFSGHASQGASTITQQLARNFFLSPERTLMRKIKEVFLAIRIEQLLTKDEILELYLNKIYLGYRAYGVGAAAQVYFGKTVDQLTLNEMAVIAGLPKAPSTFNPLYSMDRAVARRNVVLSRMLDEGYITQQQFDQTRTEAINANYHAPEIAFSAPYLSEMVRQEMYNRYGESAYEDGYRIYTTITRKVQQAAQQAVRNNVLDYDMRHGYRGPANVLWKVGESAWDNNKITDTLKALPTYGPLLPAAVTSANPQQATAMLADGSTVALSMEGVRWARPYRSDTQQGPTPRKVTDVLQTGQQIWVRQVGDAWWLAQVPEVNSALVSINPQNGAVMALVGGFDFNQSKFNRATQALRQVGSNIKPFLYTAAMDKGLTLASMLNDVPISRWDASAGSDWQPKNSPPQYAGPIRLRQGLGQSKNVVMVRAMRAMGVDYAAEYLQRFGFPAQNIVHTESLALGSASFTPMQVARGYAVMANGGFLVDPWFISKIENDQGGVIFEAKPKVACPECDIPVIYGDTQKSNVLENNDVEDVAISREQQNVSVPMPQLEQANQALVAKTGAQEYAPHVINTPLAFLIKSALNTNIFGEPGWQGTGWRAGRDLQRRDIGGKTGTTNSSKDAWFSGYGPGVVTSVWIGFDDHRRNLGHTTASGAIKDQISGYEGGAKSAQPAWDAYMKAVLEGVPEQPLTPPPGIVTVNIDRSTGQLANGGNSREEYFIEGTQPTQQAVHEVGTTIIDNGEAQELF

Pseudomonas aeruginosa [10] = test: In vivo activity in murine against Pseudomonas aeruginosa 5712 infection after sc administration.; assay type: functional; details: Pseudomonas aeruginosa, sc; read-out: ED50
Procedure, shortened: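 Mouse protection test in CD1 Swiss albino mice (18–20 g) infected intraperitoneally with 0.5 mL of diluted P. aeruginosa suspension. Mice received 1.0 mL subcutaneously at the neck base within 5 min of infection and a second treatment 3 h after infection. Doses ranged from 0.05 to 250 mg/kg, with six mice per group. ED50 was calculated by the Reed–Muench method.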

Pseudomonas aeruginosa [11] = test: In vitro antibacterial activity against Pseudomonas aeruginosa 5712; assay type: functional; procedure, shortened: as §1
Staphylococcus aureus [12] = test: In vitro antibacterial activity against Staphylococcus aureus 95(MR); assay type: functional
Procedure, shortened: (§4)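 Staphylococci were tested by the standard agar dilution procedure using serial 2-fold dilutions of agent. The value is reported as the MIC.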

Staphylococcus aureus [13] = test: In vitro antibacterial activity against Staphylococcus aureus Smith(MS); assay type: functional; procedure, shortened: as §4
Serratia marcescens = test: In vitro antibacterial activity against Serratia marcescens SM; assay type: functional; procedure, shortened: as §1
Streptococcus pneumoniae = test: In vivo activity in murine against Streptococcus pneumoniae 6301 infection after sc administration.; assay type: functional; procedure, shortened: as §2
Staphylococcus aureus [14] = test: In vivo activity in murine against Staphylococcus aureus 753(MR) infection after sc administration.; assay type: functional; procedure, shortened: as §2
Staphylococcus aureus [15] = test: In vivo activity in murine against Staphylococcus aureus Smith (MS) infection after sc administration.; assay type: functional; procedure, shortened: as §2
Streptococcus pyogenes = test: In vitro antibacterial activity against Streptococcus pyogenes 4; assay type: functional
Procedure, shortened: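 Broth macrodilution with serial 2-fold dilutions in cation-supplemented Mueller-Hinton broth containing 10% goat serum. The value is reported as the MIC.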

Citrobacter freundii [16] = test: In vivo activity in murine against Citrobacter freundii BS#16 infection after sc administration.; assay type: functional
Procedure, shortened: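 CD1 Swiss albino mice (18–20 g) infected intraperitoneally with 0.5 mL diluted bacterial culture suspension. Single subcutaneous treatment within 5 min, 1.0 mL at dorsal base of neck, serial dilutions spanning 0.05–250 mg/kg. Six mice per treatment and control group. ED50 (50% protective dose) derived by Reed and Muench method.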

MIC (Citrobacter freundii [1]): 2 µg/mL (≈ 2.39 µM)
MIC (Escherichia coli [3]): 0.25 µg/mL (≈ 0.299 µM)
MIC (Escherichia coli [4]): 0.2 µg/mL (≈ 0.239 µM)
MIC (Klebsiella pneumoniae [5]): 0.25 µg/mL (≈ 0.299 µM)
Concentration (Escherichia coli [7]): 0.1 µg/mL
Concentration [8]: 100 µg/mL
Concentration [9]: 2 µg/mL
MIC (Pseudomonas aeruginosa [11]): 16 µg/mL (≈ 19.1 µM)
MIC (Staphylococcus aureus [12]): 8 µg/mL (≈ 9.56 µM)
MIC (Staphylococcus aureus [13]): 16 µg/mL (≈ 19.1 µM)
MIC (Serratia marcescens): 1 µg/mL (≈ 1.19 µM)
MIC (Streptococcus pyogenes): 0.5 µg/mL (≈ 0.597 µM)
SMILES: CC(C)(O/N=C(\C(=O)N[C@@H]1C(=O)N2C(C(=O)[O-])=C(C[N+]3(C)CCN(c4c(F)cc5c(=O)c(C(=O)O)cn(CCF)c5c4F)CC3)CS[C@H]12)c1csc(N)n1)C(=O)O
ED50 (Escherichia coli [2]): 0.28 mg/kg
ED50 (Enterobacter cloacae): < 5 mg/kg
ED50 (Klebsiella pneumoniae [6]): 3 mg/kg
ED50 (Pseudomonas aeruginosa [10]): > 250 mg/kg
ED50 (Streptococcus pneumoniae): 8 mg/kg
ED50 (Staphylococcus aureus [14]): 44 mg/kg
ED50 (Staphylococcus aureus [15]): 2.6 mg/kg
ED50 (Citrobacter freundii [16]): 9 mg/kg
